Data set [1] deals with Trypanosoma cruzi. The data set is described as follows: Trypanocidal activity against Trypanosoma cruzi Y in Swiss albino mouse blood after 24 hrs. The format is functional, organism-based. The gist of the method: (§1)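 Blood was drawn by cardiac puncture from Swiss albino mice infected with T. cruzi Y strain at peak parasitaemia (day 7). It was diluted with healthy mouse blood to 2.10⁶ forms/mL. Compounds from DMSO stocks were tested at 100, 250 and 500, in triplicate, at 4 °C. Parasites were counted after 24 h against infected blood with matched DMSO. IC50 was converted to molar pIC50.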

The nature of data set [2]: Cytotoxicity against BALB/c mouse peritoneal cavity cells at 100 ug/mL after 20 hrs by MTT assay. The data set is classed as cell-based. Summed up:
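Peritoneal cells came from male Balb/c mice (18–25 g). They were washed in RPMI and resuspended in RPMI with 10% FBS and antibiotics, with viable cells counted by Trypan blue. Cells at 2 × 10⁵/well were held 30 min at 37 °C, 5% CO₂, exposed to compound for 20 h, then given MTT for 4 h. Formazan was dissolved in DMSO and read at 490 nm. Viability was taken as % of control OD, with ≥5% death counted as cytotoxic.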
Background: Tetrazolium assays rely on reduction of a dye to a coloured formazan, in cell work by metabolically active cells.

Data set [3] deals with Trypanosoma cruzi. The data set is described as follows: Trypanocidal activity against Trypanosoma cruzi Y in Swiss albino mouse blood at 500 ug/mL after 24 hrs. The format is functional, organism-based. The gist of the method:
as §1

We go through 28 molecules from ChEMBL document CHEMBL1139304, “Synthesis, antichagasic in vitro evaluation, cytotoxicity assays, molecular modeling and SAR/QSAR studies of a 2-phenyl-3-(1-phenyl-1H-pyrazol-4-yl)-acrylic acid benzylidene-carbohydrazide series” (Bioorg Med Chem, 2009).

The structures appear in SMILES notation. Activity calls are given as the source filed them. The rule behind the calls is not given here.

For `N#Cc1ccc(/C=N/NC(=O)/C(=C/c2cnn(-c3ccccc3)c2)c2ccc(C(F)(F)F)cc2)cc1`, the IC50 in the data set with Trypanosoma cruzi [1] (read-out: IC50) was 590 µM; in the data set with Trypanosoma cruzi [1] (read-out: pIC50 (converted)) it was 589 µM. The molecule further gave an Activity in data set [2] of 0%.

For the molecule `N#Cc1ccc(/C=N/NC(=O)/C(=C/c2cnn(-c3ccccc3)c2)c2ccc(F)cc2)cc1`, the IC50 was 50 µM in the data set on Trypanosoma cruzi [1] (read-out: IC50) and 53.7 µM in the data set with Trypanosoma cruzi [1] (read-out: pIC50 (converted)). In data set [2], this molecule gave an Activity of 0%.

Take `O=C(N/N=C/c1ccc(Br)cc1)/C(=C/c1cnn(-c2ccccc2)c1)c1ccc(C(F)(F)F)cc1`: the values for the IC50 in the data set on Trypanosoma cruzi [1] (read-out: IC50) and in the data set with Trypanosoma cruzi [1] (read-out: pIC50 (converted)) were 620 µM and 617 µM, respectively. Further, the Activity in data set [2] was found to be 0%.

With `COc1ccc(/C(=C\c2cnn(-c3ccccc3)c2)C(=O)N/N=C/c2ccc(Br)cc2)cc1`, the IC50 with Trypanosoma cruzi [1] (read-out: IC50) was 930 µM; in the data set with Trypanosoma cruzi [1] (read-out: pIC50 (converted)), 933 µM. Besides, in data set [2], the Activity worked out at 0%.

In the case of `O=C(N/N=C/c1ccc(Cl)cc1)/C(=C/c1cnn(-c2ccccc2)c1)c1ccccc1`, the IC50 with Trypanosoma cruzi [1] (read-out: IC50) was 8590 µM; in the data set with Trypanosoma cruzi [1] (read-out: pIC50 (converted)) it was 8510 µM. Also, in data set [2], the Activity was 0%.

Regarding `O=C(N/N=C/c1ccccc1)/C(=C/c1cnn(-c2ccccc2)c1)c1ccc(Br)cc1`, in the data set with Trypanosoma cruzi [3], the IC50 entry is reported as “Not Active” and the pIC50 result is “inactive”.

As for `CN(C)c1ccc(/C=N/NC(=O)/C(=C/c2cnn(-c3ccccc3)c2)c2ccc(O)cc2)cc1`, the IC50 is 1880 µM in the data set with Trypanosoma cruzi [1] (read-out: IC50) and 1860 µM with Trypanosoma cruzi [1] (read-out: pIC50 (converted)). In data set [2], this molecule registered an Activity of 12.94%.

With `COc1ccc(/C=N/NC(=O)/C(=C/c2cnn(-c3ccccc3)c2)c2ccccc2)cc1`, the IC50 with Trypanosoma cruzi [1] (read-out: IC50) and in the data set on Trypanosoma cruzi [1] (read-out: pIC50 (converted)) was 1510 µM each time. In addition, the Activity in data set [2] was determined as 0%.

Turning to `CN(C)c1ccc(/C=N/NC(=O)/C(=C/c2cnn(-c3ccccc3)c2)c2ccccc2)cc1`, the IC50 in the data set with Trypanosoma cruzi [1] (read-out: IC50) and in the data set on Trypanosoma cruzi [1] (read-out: pIC50 (converted)) was 200 µM each time. This molecule had an Activity in data set [2] of 0%.

For the molecule `O=C(N/N=C/c1ccccc1)/C(=C/c1cnn(-c2ccccc2)c1)c1ccc(F)cc1`, the IC50 is 7830 µM in the data set on Trypanosoma cruzi [1] (read-out: IC50) and 7760 µM in the data set with Trypanosoma cruzi [1] (read-out: pIC50 (converted)). Moreover, the Activity in data set [2] is reported as 0%.

Consider `O=C(N/N=C/c1ccc(F)cc1)/C(=C/c1cnn(-c2ccccc2)c1)c1ccccc1`, for which the IC50 with Trypanosoma cruzi [1] (read-out: IC50) was 2440 µM; with Trypanosoma cruzi [1] (read-out: pIC50 (converted)), 2450 µM. In data set [2], the Activity is given as 0%.

Turning to `CN(C)c1ccc(/C=N/NC(=O)/C(=C/c2cnn(-c3ccccc3)c2)c2ccc(C(F)(F)F)cc2)cc1`, the values for the IC50 with Trypanosoma cruzi [1] (read-out: IC50) and with Trypanosoma cruzi [1] (read-out: pIC50 (converted)) were 920 µM and 912 µM, respectively. In data set [2], this molecule gave an Activity of 23.07%.

Regarding `COc1ccc(/C=N/NC(=O)/C(=C/c2cnn(-c3ccccc3)c2)c2ccc(F)cc2)cc1`, the IC50 in the data set with Trypanosoma cruzi [1] (read-out: IC50) was 340 µM; with Trypanosoma cruzi [1] (read-out: pIC50 (converted)), 339 µM. In data set [2], this molecule gave an Activity of 14.8%.

On to `CSc1ccc(/C=N/NC(=O)/C(=C/c2cnn(-c3ccccc3)c2)c2ccccc2)cc1`, for which the IC50 in the data set on Trypanosoma cruzi [1] (read-out: IC50) was 440 µM; in the data set on Trypanosoma cruzi [1] (read-out: pIC50 (converted)) it was 437 µM. Further, in data set [2], the Activity is listed as 22.8%.

For `O=C(N/N=C/c1ccc([N+](=O)[O-])cc1)/C(=C/c1cnn(-c2ccccc2)c1)c1ccccc1`, the IC50 in the data set on Trypanosoma cruzi [1] (read-out: IC50) is 30 µM; with Trypanosoma cruzi [1] (read-out: pIC50 (converted)), 28.2 µM. Besides, the Activity in data set [2] is recorded as 19.4%.

Turning to `N#Cc1ccc(/C=N/NC(=O)/C(=C/c2cnn(-c3ccccc3)c2)c2ccccc2)cc1`, the IC50 in the data set with Trypanosoma cruzi [1] (read-out: IC50) was 1870 µM; in the data set with Trypanosoma cruzi [1] (read-out: pIC50 (converted)) it was 1860 µM. This molecule registered an Activity in data set [2] of 0%.

Regarding `COc1ccc(/C(=C\c2cnn(-c3ccccc3)c2)C(=O)N/N=C/c2ccc([N+](=O)[O-])cc2)cc1`, the IC50 was 980 µM in the data set on Trypanosoma cruzi [1] (read-out: IC50) and 977 µM in the data set on Trypanosoma cruzi [1] (read-out: pIC50 (converted)). In data set [2], this molecule gave an Activity of 11.22%.

Take `O=C(N/N=C/c1ccc(O)cc1)/C(=C/c1cnn(-c2ccccc2)c1)c1ccccc1`: the IC50 with Trypanosoma cruzi [1] (read-out: IC50) was 760 µM; with Trypanosoma cruzi [1] (read-out: pIC50 (converted)), 759 µM. Besides, the Activity in data set [2] stood at 12.32%.

As for `O=C(N/N=C/c1ccccc1)/C(=C/c1cnn(-c2ccccc2)c1)c1ccccc1`, the values for the IC50 with Trypanosoma cruzi [1] (read-out: IC50) and with Trypanosoma cruzi [1] (read-out: pIC50 (converted)) were 190 µM and 191 µM, respectively. In addition, the Activity in data set [2] is recorded as 4%.

For `NNC(=O)/C(=C/c1cnn(-c2ccccc2)c1)c1ccccc1`, the IC50 with Trypanosoma cruzi [1] (read-out: IC50) was 2810 µM; with Trypanosoma cruzi [1] (read-out: pIC50 (converted)) it was 2820 µM. This molecule came in with an Activity in data set [2] of 0%.

Turning to `CN(C)c1ccc(/C=N/NC(=O)/C(=C/c2cnn(-c3ccccc3)c2)c2ccc(Br)cc2)cc1`, the IC50 in the data set on Trypanosoma cruzi [1] (read-out: IC50) was 700 µM; in the data set with Trypanosoma cruzi [1] (read-out: pIC50 (converted)) it was 708 µM. This molecule also had an Activity in data set [2] of 0%.

Consider `CN(C)c1ccc(/C=N/NC(=O)/C(=C/c2cnn(-c3ccccc3)c2)c2ccc(F)cc2)cc1`, for which the IC50 is 890 µM with Trypanosoma cruzi [1] (read-out: IC50) and 891 µM with Trypanosoma cruzi [1] (read-out: pIC50 (converted)). In data set [2], this molecule yielded an Activity of 12.2%.

In the case of `O=C(N/N=C/c1ccc([N+](=O)[O-])cc1)/C(=C/c1cnn(-c2ccccc2)c1)c1ccc(C(F)(F)F)cc1`, the IC50 in the data set on Trypanosoma cruzi [1] (read-out: IC50) was 750 µM; in the data set with Trypanosoma cruzi [1] (read-out: pIC50 (converted)) it was 741 µM. The Activity in data set [2] is 0%.

On to `O=C(N/N=C/c1ccccc1)/C(=C/c1cnn(-c2ccccc2)c1)c1ccc(O)cc1`, for which the IC50 in the data set with Trypanosoma cruzi [1] (read-out: IC50) was 1360 µM; with Trypanosoma cruzi [1] (read-out: pIC50 (converted)), 1350 µM. The Activity in data set [2] amounted to 9.64%.

As for `CCOc1ccc(/C=N/NC(=O)/C(=C/c2cnn(-c3ccccc3)c2)c2ccccc2)cc1`, the IC50 in the data set on Trypanosoma cruzi [1] (read-out: IC50) and in the data set with Trypanosoma cruzi [1] (read-out: pIC50 (converted)) was 380 µM throughout. The Activity in data set [2] is 0%.

Consider `COc1ccc(/C(=C\c2cnn(-c3ccccc3)c2)C(=O)N/N=C/c2ccc(O)cc2)cc1`, for which the IC50 in the data set on Trypanosoma cruzi [1] (read-out: IC50) is 1420 µM; in the data set on Trypanosoma cruzi [1] (read-out: pIC50 (converted)), 1410 µM. For the same molecule, the Activity in data set [2] stood at 12.04%.

As for `O=C(N/N=C/c1ccc(Br)cc1)/C(=C/c1cnn(-c2ccccc2)c1)c1ccccc1`, the results for the IC50 in the data set on Trypanosoma cruzi [1] (read-out: IC50) and with Trypanosoma cruzi [1] (read-out: pIC50 (converted)) were 1500 µM and 1510 µM, respectively. This molecule yielded an Activity in data set [2] of 14.35%.

As for `COc1ccc(/C(=C\c2cnn(-c3ccccc3)c2)C(=O)N/N=C/c2ccc(C#N)cc2)cc1`, the values for the IC50 in the data set on Trypanosoma cruzi [1] (read-out: IC50) and in the data set with Trypanosoma cruzi [1] (read-out: pIC50 (converted)) were 1310 µM and 1320 µM, respectively. Moreover, the Activity in data set [2] was 14.35%.
